According to ChEMBL document CHEMBL1154567, “New lanostanoids of Ganoderma tsugae” (2000):
≈ marks a conversion by molar mass, not a printed value. Numbered stars: 1 amine (or outer) side, 2 acyl side, 3 side chain; on linkers, the order of the positions; unused ones are H or OH. Bridge positions count the residues as written; N and C are the ends. Square brackets hold non-standard residues; d marks the D form. Peptide text beside a SMILES is read from it. I, II: the chains in the order shown. Actinocin(1to9) = Cc1c2oc3c(C)ccc(C(=O)[*:2])c3nc-2c(C(=O)[*:1])c(N)c1=O; NMeV = CN[C@H](C(=O)O)C(C)C; Sar = CNCC(=O)O

How the values were obtained:
Format in all cases: functional
[1] = Cytotoxicity against human PLC/PRF/5 cells after 6 days by MTT assay; details: PLC-PRF-5, 144 h, read-out: ED50 (the source's name)
Summary of the method: (§1)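 Human lines (hepatoma PLC/PRF/5, T24, cervical carcinoma HT-3 and SiHa) were kept in DMEM with 10% FBS, 2 mM L-glutamine and penicillin/streptomycin, plus 10 mM HEPES pH 7.3, at 37 °C in CO2. Cells at 1-3 × 10³/100 µL had 6 h to attach, then fresh medium with graded drug concentrations was added for 6 days. Survival was read by 4 h MTT (1 mg/mL in PBS, 10 µL) at 37 °C, with DMSO solubilization.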

T-24 = assay: Cytotoxicity against human T24 cells after 6 days by MTT assay; details: T-24, 144 h, read-out: ED50 (the source's name); summary of the method: as §1
Ca-Ski = assay: Cytotoxicity against human CaSKi cells after 6 days by MTT assay; details: 144 h, read-out: ED50 (the source's name)
Summary of the method: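 CaSki (human cervical carcinoma) kept in DMEM with 10% FBS, 2 mM L-glutamine and penicillin/streptomycin. For the assay, 1-3 × 10³ cells/100 µL were seeded and left 6 h to attach. Medium was then replaced with fresh medium holding a range of drug concentrations, plus 10 mM HEPES pH 7.3, at 37 °C in CO₂. After 6 days, MTT (1 mg/mL in PBS) was added for 4 h. Formazan was dissolved in DMSO.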

HT-3 = assay: Cytotoxicity against human HT3 cells after 6 days by MTT assay; details: HT-3, 144 h, read-out: ED50 (the source's name); summary of the method: as §1
SiHa = assay: Cytotoxicity against human SiHa cells after 6 days by MTT assay; details: 144 h, read-out: ED50 (the source's name); summary of the method: as §1
[2] = Cytotoxicity against mouse 212 cells after 6 days by MTT assay; details: 144 h, read-out: ED50 (the source's name)
Summary of the method: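 The 212 line is an inducible Ha-ras-transformed NIH/3T3 line. It was grown in alpha MEM with 10% calf serum and antibiotics, plus 10 mM HEPES pH 7.3, at 37 °C in CO2. Cells were seeded at 1-3 × 10³/100 µL and allowed 6 h to attach. Medium was then swapped for fresh medium carrying various drug concentrations for 6 days. MTT (10 µL of 1 mg/mL) was added for 4 h at 37 °C, and formazan was dissolved in DMSO.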

SMILES	EC50 [1] [µg/mL]	EC50 (T-24) [µg/mL]	EC50 (Ca-Ski) [µg/mL]	EC50 (HT-3) [µg/mL]	EC50 (SiHa) [µg/mL]	EC50 [2] [µg/mL]
Cc1c2oc3c(C)ccc(C(=O)N[C@@H]4C(=O)N[C@H](C(C)C)C(=O)N5CCC[C@H]5C(=O)N(C)CC(=O)N(C)[C@@H](C(C)C)C(=O)O[C@@H]4C)c3nc-2c(C(=O)N[C@@H]2C(=O)N[C@H](C(C)C)C(=O)N3CCC[C@H]3C(=O)N(C)CC(=O)N(C)[C@@H](C(C)C)C(=O)O[C@@H]2C)c(N)c1=O [DACTINOMYCIN] (I: T[dV]P[Sar][NMeV] / II: T[dV]P[Sar][NMeV]; ester I:1-I:C, II:1-II:C; linker I:N-II:N via Actinocin(1to9))	0.0014 (≈ 0.00112 µM)	0.0015 (≈ 0.00119 µM)	0.0019 (≈ 0.00151 µM)	–	–	–
CC(=O)O[C@H]1CC[C@]2(C)C3=C(CC[C@H]2C1(C)C)[C@]1(C)CC[C@H]([C@@H](CCC=C(C)C)C(=O)O)[C@@]1(C)CC3 [ACETYL TRAMETENOLIC ACID]	9.2 (≈ 18.4 µM)	5.8 (≈ 11.6 µM)	3.9 (≈ 7.82 µM)	–	–	–
CC(C)=CCC[C@@H](C(=O)O)[C@H]1CC[C@@]2(C)C3=C(CC[C@]12C)[C@@]1(C)CC[C@H](O)C(C)(C)[C@@H]1CC3 [TRAMETENOLIC ACID]	–	4.4 (≈ 9.63 µM)	6.2 (≈ 13.6 µM)	3.5 (≈ 7.66 µM)	5.5 (≈ 12 µM)	–
CC(=O)O[C@@H]1CC[C@]2(C)C3=C(CC[C@H]2C1(C)C)[C@]1(C)CC[C@H]([C@@H](CCC=C(C)C)C(=O)O[C@@H]2O[C@H](CO)[C@@H](O)[C@H](O)[C@H]2O)[C@@]1(C)CC3 [TSUGARIOSIDE A]	–	1.73 (≈ 2.62 µM)	–	6.8 (≈ 10.3 µM)	8.4 (≈ 12.7 µM)	–
C=C(C)/C(C)=C\C[C@@H](C(=O)O[C@@H]1OC[C@@H](O)[C@H](O)[C@H]1O)[C@H]1CC[C@@]2(C)C3=C(CC[C@]12C)[C@@]1(C)CC[C@@H](OC(C)=O)C(C)(C)[C@@H]1CC3 [TSUGARIOSIDE C]	6.5 (≈ 10.1 µM)	8.6 (≈ 13.4 µM)	–	7.2 (≈ 11.2 µM)	9.5 (≈ 14.8 µM)	–
CC(C)=CCC[C@@H](C(=O)O)[C@H]1CC[C@@]2(C)C3=C(CC[C@]12C)[C@@]1(C)CCC(=O)C(C)(C)[C@@H]1CC3	12.1 (≈ 26.6 µM)	8.2 (≈ 18 µM)	7.2 (≈ 15.8 µM)	6.9 (≈ 15.2 µM)	5.1 (≈ 11.2 µM)	–
CC(=O)O[C@@H]1CC[C@]2(C)C3=C(CC[C@H]2C1(C)C)[C@]1(C)CC[C@H]([C@@H](CCC=C(C)C)C(=O)O)[C@@]1(C)CC3 [TSUGARIC ACID A]	6.8 (≈ 13.6 µM)	3.1 (≈ 6.22 µM)	–	–	–	–
C=C(C)C(C)CC[C@@H](C(=O)O)[C@H]1[C@H](O)C[C@@]2(C)C3=C(CC[C@]12C)[C@@]1(C)CC[C@H](OC(C)=O)C(C)(C)[C@@H]1CC3 (stereo not given in full) [TSUGARIC ACID B]	–	–	–	–	–	10.3 (≈ 19.5 µM)
